A selection: hits, their analogues and other compounds. The true share with any hit is near 1.8%.
Tn6 DDE FP: inhibitors of Tn6 peptide binding to human fibrin DD(E); P02675; Fibrin DD(E) TRITC-Tn6 fluorescence polarization displacement; inhibition, % at 8.3 µM; 0.21% of 370,000 active; AID 720509;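 active = inhibition above a per-campaign cutoff: mean of compounds within control limits plus 3 SD, cut at about 15% in these data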;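 also: 0% = median of all compound wells on the plate and 100% = blocking peptide control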
HTRA1 inhibitor: HTRA1 (human) protease inhibition; Q92743; recombinant HTRA1, FP-rhodamine activity-based probe, fluorescence polarization; inhibition, % at 5.96 µM; 0.5% of 340,000 active; AID 504803; in the data active = inhibition above about 36%;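 also: 0% = enzyme with DMSO and 100% = wells lacking enzyme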
Target sequence (Q92743 whole entry, looked up): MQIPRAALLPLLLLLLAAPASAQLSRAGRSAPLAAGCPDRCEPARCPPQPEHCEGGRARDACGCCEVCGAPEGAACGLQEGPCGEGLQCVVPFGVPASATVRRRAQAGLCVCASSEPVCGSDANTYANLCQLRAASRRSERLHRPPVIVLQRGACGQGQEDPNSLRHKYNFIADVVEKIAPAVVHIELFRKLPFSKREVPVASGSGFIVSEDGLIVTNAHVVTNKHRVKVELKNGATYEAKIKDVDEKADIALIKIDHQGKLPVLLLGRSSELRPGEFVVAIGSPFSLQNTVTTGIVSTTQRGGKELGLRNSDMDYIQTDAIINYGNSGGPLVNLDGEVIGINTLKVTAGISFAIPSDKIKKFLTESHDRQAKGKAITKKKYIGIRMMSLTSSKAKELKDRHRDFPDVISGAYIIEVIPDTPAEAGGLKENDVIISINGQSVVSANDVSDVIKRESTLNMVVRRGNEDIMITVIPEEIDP
Tn7 DDE FP: DD(E)-Tn7 binding inhibition, primary FP screen; P02675; FP displacement of FITC-Tn7 peptide from fibrin DD(E); 0% = median of compound wells per plate; inhibition, % at 8.3 µM; 0.13% of 370,000 active; AID 720508;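 active = inhibition above the mean of compounds falling within the control limits plus 3 SD of them, cut at about 14% in these data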;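 also: 0% = plate median of compound wells and 100% = 10 µM Aha-Tn7 peptide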
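Assay system: human fibrin DD(E). Input: DD(E) 2 µM final. Medium: Tris buffer with calcium and detergent, pH 7.8. Compound dosing: single point at 8.3 µM. Timing: 10 min plus 3 h, room temperature. Technique: fluorescence polarization of the labelled Tn7 tracer. Read-out: percent inhibition. Replicates: singlicate testing.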
mABHD4 FP: inhibitors of mouse ABHD4; purified mABHD4, FP-Rh probe fluorescence polarization; inhibition, % at 8.92 µM; 0.54% of 370,000 active; Q8VD66; AID 720543;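 active = inhibition exceeding the mean over every tested compound plus 3 SD, cut at about 30% in these data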;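 also: 0% = plate median of compound wells and 100% = S159A mutant with DMSO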
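System: mouse ABHD4 enzyme, wild type / Medium: HEPES pH 7.0, NaCl, Pluronic buffer / Reagent: FP-Rh activity-based fluorescent probe / Control set: S159A mutant high control, sample median low control / Detection: fluorescence polarization with parallel and perpendicular emission, 525/598 nm / Schedule: 45 min + 60 min at 25 °C / Compound dosing: 8.92 µM, single dose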
SIAE primary: human SIAE inhibition, primary screen; Q9HAT2; SIAE FP-Rh probe binding, fluorescence polarization; AID 1053197; 0.69% of 370,000 active; inhibition, % at 9.66 µM;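 active = inhibition above a cutoff: mean of compounds within the control limits plus 3 SD of those, cut at about 17% in these data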;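 also: 0% = plate median of compound wells and 100% = probe without SIAE protein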
TCR CD3 inh: human TCR-CD3 binding inhibition. inhibition, % at 9.4 µM. 0.37% of 360,000 active. TAMRA-labeled TCR probe fluorescence, biochemical; in the data active = inhibition above about 19%;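 also: recombinant mutant TCR 2C K166C tagged with TAMRA read by polarization; 0% = receptor in buffer alone and 100% = receptor with positive control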
HTRA1 inh conf: HTRA1 (human) inhibition, confirmation; AID 540248; 66% of 1,600 active; shares compounds with HTRA1 inhibitor; inhibition, % at 5.96 µM; recombinant HTRA1, FP-rhodamine activity-based probe, fluorescence polarization;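 active = mean inhibition over three repeats above a set limit taken from the earlier primary screen, cut at about 37% in these data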;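 also: 0% = HTRA1 with DMSO and 100% = wells lacking HTRA1; inhibitors block probe binding so polarization drops and inhibition rises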
* marks the source's active call; other numbers are inactive results.

For CCCOc1cc(N)ccc1C(=O)OCCN(CC)CC the results were Tn6 DDE FP -4, HTRA1 inhibitor 6, Tn7 DDE FP -2, mABHD4 FP 1, SIAE primary 6 and TCR CD3 inh 5.
Screening CC(=O)OC(C)C1C2=C(C(=O)CC1(C)O)C(=O)c1c(ccc(-c3ccc4c(c3O)C(=O)C3=C(C4=O)C(C(C)OC(C)=O)C(C)(O)CC3=O)c1O)C2=O (stereo not drawn) returned Tn6 DDE FP -2, HTRA1 inhibitor 48*, Tn7 DDE FP 4, mABHD4 FP 47*, SIAE primary 1, TCR CD3 inh 0 and HTRA1 inh conf 87*.
Screening C(=N\NC1=Nc2cccc3cccc1c23)/c1ccccn1 returned Tn6 DDE FP -2, HTRA1 inhibitor 49*, Tn7 DDE FP -1, mABHD4 FP 21, SIAE primary -2, TCR CD3 inh 4 and HTRA1 inh conf 50*.
For O=C(Nc1nc2ncccn2c1-c1ccc(F)c(F)c1)C1CC1 the results were Tn6 DDE FP 0, Tn7 DDE FP -1, mABHD4 FP 0 and SIAE primary -2.
For COC(=O)CCC(=O)OC1(C)C(=O)C2=CN(c3ccc(OC)cc3)C(c3ccc(OC)cc3)=CC2=C(Br)C1=O (stereo not drawn) the results were HTRA1 inhibitor 53* and HTRA1 inh conf 63*.
C[C@@H]1C=CCCO[C@]12C(=O)N(Cc1ccc(F)cc1)c1ccccc12 was read as Tn6 DDE FP 5, Tn7 DDE FP 6, mABHD4 FP 0, SIAE primary 1 and TCR CD3 inh 1.
For COc1ccc(C(C(=O)N(C)C2CCCC2)N(Cc2ccc(F)cc2)C(=O)c2csc(N3CCOCC3)n2)cc1OC (stereo not drawn) the results were Tn6 DDE FP 0, Tn7 DDE FP -5, mABHD4 FP 1 and SIAE primary 4.
Screening COc1ccc(N(C(=O)c2ccco2)C(C(=O)NC2CCCC2)c2cccnc2)c(OC)c1 (stereo not drawn) returned Tn6 DDE FP 6, HTRA1 inhibitor -3, Tn7 DDE FP 8, mABHD4 FP -4, SIAE primary 2 and TCR CD3 inh -2.
For Oc1c(CN2CCN(c3ccccn3)CC2)cc(Cl)c2cccnc12 the results were HTRA1 inhibitor 39* and HTRA1 inh conf 58*.
For CC1(C)CCCN(C(=O)c2ccc3c(c2NCCO)C(=O)c2ccccc2C3=O)C1 the results were Tn6 DDE FP 1, HTRA1 inhibitor 42*, Tn7 DDE FP -1, mABHD4 FP 5, SIAE primary 6, TCR CD3 inh -17 and HTRA1 inh conf 39*.
Screening CC(C)C[C@H]1COc2cccc(N3CCSCC3)c2S(=O)(=O)N1C returned Tn6 DDE FP -6, Tn7 DDE FP -3, mABHD4 FP 6 and SIAE primary -3.
CCOc1ccc(C(Nc2cccnc2)c2cc(Cl)c3cccnc3c2O)cc1 (stereo not drawn) was read as Tn6 DDE FP 7, HTRA1 inhibitor 43*, Tn7 DDE FP 1, mABHD4 FP 0, SIAE primary 0, TCR CD3 inh 0 and HTRA1 inh conf 42*.
COC(=O)[C@]12C[C@H](CC(=O)NCc3ccccc3)C(=O)N(Cc3ccccc3)C1=C[C@H](C(C)(C)C)O[C@@H]2C was read as Tn6 DDE FP 8, Tn7 DDE FP 1, mABHD4 FP -1, SIAE primary -3 and TCR CD3 inh 12.
`O=C(Nc1nnc(SCC(=O)N2CCCC2)s1)C1CC(=O)N(c2ccc(F)cc2)C1` (stereo not drawn) gave Tn6 DDE FP 3, HTRA1 inhibitor 10, Tn7 DDE FP 1, mABHD4 FP 5, SIAE primary 9 and TCR CD3 inh -2.
`CN1CCN(C(c2ccc(Br)cc2)c2cc(Cl)c3cccnc3c2O)CC1` (stereo not drawn) gave Tn6 DDE FP -14, HTRA1 inhibitor 52*, Tn7 DDE FP -7, mABHD4 FP -5, SIAE primary -4, TCR CD3 inh -16 and HTRA1 inh conf 70*.
Screening CC1CCCCC1N(C(=O)c1cc(C2CC2)on1)C1CCCCC1 (stereo not drawn) returned Tn6 DDE FP 1, Tn7 DDE FP 4, mABHD4 FP 1 and SIAE primary -1.
`CCOC(=O)C1=NN(C(=O)c2ccccc2)C(O)(c2ccc(C)cc2)C1` (stereo not drawn) gave Tn6 DDE FP 1, HTRA1 inhibitor 32, Tn7 DDE FP -8, mABHD4 FP 18, SIAE primary 3 and TCR CD3 inh -3.
Cc1ccc2c(c1)c1c(n2C)-c2[nH]ncc2CC1 was read as Tn6 DDE FP -2, HTRA1 inhibitor 37*, Tn7 DDE FP 1, mABHD4 FP 25, SIAE primary 21*, TCR CD3 inh 4 and HTRA1 inh conf 20.
Screening COc1ccc(-n2nnnc2SCC(=O)c2ccc(O)c(O)c2)cc1 returned Tn6 DDE FP 3, HTRA1 inhibitor 46*, Tn7 DDE FP -7, mABHD4 FP 24, SIAE primary 4, TCR CD3 inh 18 and HTRA1 inh conf 61*.
O=C(/C=C/c1cccs1)NC(=S)NNC(=O)c1ccccc1O was read as Tn6 DDE FP -8, HTRA1 inhibitor 48*, Tn7 DDE FP 6, mABHD4 FP 6, SIAE primary 6, TCR CD3 inh -11 and HTRA1 inh conf 58*.
`CCOc1cc(N2CCOCC2)c(OCC)cc1NC(=O)CN1C(=O)NC2(CCCCC2C)C1=O` (stereo not drawn) gave Tn6 DDE FP -6, HTRA1 inhibitor 6, Tn7 DDE FP -4, mABHD4 FP 8, SIAE primary 14 and TCR CD3 inh -7.
`COc1ccc(CN2CCN(Cc3c[nH]c4ccccc34)CC2)cc1` gave Tn6 DDE FP 10, HTRA1 inhibitor 18, Tn7 DDE FP 5, mABHD4 FP 18, SIAE primary 1 and TCR CD3 inh 1.
`O=C1C=CC(=O)N1c1ccc(Nc2ccccc2)cc1` gave Tn6 DDE FP 6, HTRA1 inhibitor 53*, Tn7 DDE FP -1, mABHD4 FP 21, SIAE primary 7, TCR CD3 inh -25 and HTRA1 inh conf 18.
`Cc1cc(C)c2sc(NNC(=O)c3ccc(S(=O)(=O)N4CCc5ccccc5C4)cc3)nc2c1` gave Tn6 DDE FP -8, HTRA1 inhibitor 44*, Tn7 DDE FP -3, mABHD4 FP 1, SIAE primary -1, TCR CD3 inh -11 and HTRA1 inh conf 42*.
O=C(COC(=O)c1ccc2ncsc2c1)NC(=O)NCc1ccccc1 was read as Tn6 DDE FP 1, HTRA1 inhibitor 39*, Tn7 DDE FP 3, mABHD4 FP -23, SIAE primary 2, TCR CD3 inh 3 and HTRA1 inh conf 30.
C=CCNC(=S)NNC(=O)c1cccc2ccccc12 was read as Tn6 DDE FP -1, HTRA1 inhibitor -2, Tn7 DDE FP -3, mABHD4 FP -1, SIAE primary 10 and TCR CD3 inh 4.
Screening C/C(=N\NC(=O)CSc1nc2ccccc2o1)c1cccc(O)c1 returned Tn6 DDE FP 10, HTRA1 inhibitor 51*, Tn7 DDE FP -6, mABHD4 FP 8, SIAE primary 4, TCR CD3 inh 8 and HTRA1 inh conf -1.
`CCC(C)C(=O)Nc1nnc(SCC(=O)NC(C)(C)C)s1` (stereo not drawn) gave Tn6 DDE FP 7, HTRA1 inhibitor 0, Tn7 DDE FP 4, mABHD4 FP 3, SIAE primary -6 and TCR CD3 inh -3.

Bioassay records: PubChem BioAssay, The Scripps Research Institute Molecular Screening Center
